Measured values reported in ChEMBL document CHEMBL1649480, “Farnesol-induced apoptosis in Candida albicans” (2009).
The source made the active and inactive calls. No cut-off for these calls is given here.

Columns and labels:
Candida albicans [1] = test: Upregulation of Catalase A expression in Candida albicans SC5314 at 40 uM after 24 hrs by MALDI-TOF MS; assay type: functional, organism-based
Method in brief: (§1)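 Overnight YNB-glucose SC5314 culture, PBS-washed, adjusted to OD600 0.1 and treated 24 h with 40 or 200 μM farnesol (methanol in controls). Proteomes were compared with untreated cells by 2D SDS-PAGE and MALDI-TOF MS, searched against NCBI nonredundant database. Spots were counted as changed at ≥1.5-fold in three independent experiments.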

Candida albicans [2] = test: Induction of apoptosis in Candida albicans SC5314 assessed as mitochondrial degradation at 40 uM after 3 hrs by Fluorescence analysis; assay type: functional
Method in brief: (§2)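 Farnesol-exposed SC5314 (40, 100, 200 μM; methanol control, H2O2 positive control) stained with a MitoPT mitochondrial permeability transition dye per kit instructions. Cells imaged by confocal microscopy: red mitochondrial aggregates in healthy cells, dispersed green signal in apoptotic cells. Percentage of cells with degradation was recorded.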

Candida albicans [3] = test: Increase in MCA1 expression in Candida albicans SC5314 at 5 mM after 4 hrs by quantitative PCR analysis
Candida albicans [4] = test: Upregulation of Heat shock protein 60 expression in Candida albicans SC5314 at 200 uM after 24 hrs by MALDI-TOF MS; assay type: functional, organism-based; method in brief: as §1
Candida albicans [5] = test: Downregulation of ATP synthase subunit D expression in Candida albicans SC5314 at 200 uM after 24 hrs by MALDI-TOF MS; assay type: functional, organism-based; method in brief: as §1
Candida albicans [6] = test: Downregulation of Putative stress response protein expression in Candida albicans SC5314 at 40 uM after 24 hrs by MALDI-TOF MS; assay type: functional, organism-based; method in brief: as §1
Candida albicans [7] = test: Increase in MCA1 expression in Candida albicans SC5314 at 10 mM after 4 hrs by quantitative PCR analysis
Candida albicans [8] = test: Induction of ROS accumulation in mitochondria of Candida albicans SC5314 at 100 uM after 3 hrs by Fluorescence analysis; assay type: functional
Method in brief: (§3)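 Cells were exposed 3 h to 40, 100 or 200 μM farnesol, with methanol control and H2O2 positive control. Washed cells were stained 30 min in the dark with a mix of dichlorodihydrofluorescein diacetate, propidium iodide and calcofluor white, then washed and viewed by confocal microscopy. % green (ROS) cells of all cells was scored, with red (necrotic) cells scored separately.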

Candida albicans [9] = test: Increase in MCA1 expression in Candida albicans SC5314 at 40 uM after 4 hrs by quantitative PCR analysis; assay type: functional
Method in brief: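 Log-phase SC5314 cells were used, pregrown overnight at 30°C and 120 rpm in yeast nitrogen base (pH 7.0) with 50 mM glucose, washed in PBS and set to OD600 0.1. Farnesol (methanol stock) was given for 4 h, with methanol-matched untreated controls. SYBR green qPCR ran 35 cycles with 58°C annealing and a melt-curve check. MCA1 was calculated by 2^−ΔΔCT against ACT1 and RPP2B.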

Candida albicans [10] = test: Upregulation of Heat shock protein 90 expression in Candida albicans SC5314 at 200 uM after 24 hrs by MALDI-TOF MS; assay type: functional, organism-based; method in brief: as §1
Candida albicans [11] = test: Downregulation of S-adenosylmethionine synthase expression in Candida albicans SC5314 at 200 uM after 24 hrs by MALDI-TOF MS; assay type: functional, organism-based; method in brief: as §1
Candida albicans [12] = test: Upregulation of Alanine/arginine aminopeptidase expression in Candida albicans SC5314 at 40 uM after 24 hrs by MALDI-TOF MS; assay type: functional, organism-based; method in brief: as §1
Candida albicans [13] = test: Upregulation of Putative aspartate aminotransferase expression in Candida albicans SC5314 at 200 uM after 24 hrs by MALDI-TOF MS; assay type: functional, organism-based
Method in brief: (§4)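 SC5314 grown overnight at 30°C, 120 rpm, in yeast nitrogen base (pH 7.0) with 50 mM glucose. Cells were washed in PBS and adjusted to OD600 0.1, then treated 24 h with farnesol from a methanol dilution; controls received methanol. Proteomes of treated and untreated cells were compared by 2-D SDS-PAGE and MALDI-TOF MS, with ProFound searches of the NCBI nonredundant database. Spots changed at least 1.5-fold in three independent experiments were counted.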

Candida albicans [14] = test: Upregulation of Alcohol dehydrogenase expression in Candida albicans SC5314 at 40 uM after 24 hrs by MALDI-TOF MS; assay type: functional, organism-based; method in brief: as §1
Candida albicans [15] = test: Upregulation of Acetyl-CoA hydrolase/transferase expression in Candida albicans SC5314 at 200 uM after 24 hrs by MALDI-TOF MS; assay type: functional, organism-based; method in brief: as §1
Candida albicans [16] = test: Downregulation of Dihydroxy acid dehydratase expression in Candida albicans SC5314 at 200 uM after 24 hrs by MALDI-TOF MS; assay type: functional, organism-based; method in brief: as §1
Candida albicans [17] = test: Upregulation of Aldose reductase expression in Candida albicans SC5314 at 200 uM after 24 hrs by MALDI-TOF MS; assay type: functional, organism-based; method in brief: as §1
Candida albicans [18] = test: Downregulation of Pyruvate kinase expression in Candida albicans SC5314 at 200 uM after 24 hrs by MALDI-TOF MS; assay type: functional, organism-based; method in brief: as §1
Candida albicans [19] = test: Increase in MCA1 expression in Candida albicans SC5314 at 2.5 mM after 4 hrs by quantitative PCR analysis
Candida albicans [20] = test: Upregulation of Coproporphyrinogen III oxidase expression in Candida albicans SC5314 at 200 uM after 24 hrs by MALDI-TOF MS; assay type: functional, organism-based; method in brief: as §1
Candida albicans [21] = test: Upregulation of Manganese superoxide dismutase expression in Candida albicans SC5314 at 200 uM after 24 hrs by MALDI-TOF MS; assay type: functional, organism-based; method in brief: as §4
Candida albicans [22] = test: Upregulation of Glutathione reductase expression in Candida albicans SC5314 at 200 uM after 24 hrs by MALDI-TOF MS; assay type: functional, organism-based; method in brief: as §1
Candida albicans [23] = test: Induction of apoptosis in Candida albicans SC5314 assessed as mitochondrial degradation at 200 uM after 3 hrs by Fluorescence analysis; assay type: functional; method in brief: as §2
Candida albicans [24] = test: Induction of ROS accumulation in mitochondria of Candida albicans SC5314 after 3 hrs by Fluorescence analysis; assay type: functional, organism-based; method in brief: as §3
Candida albicans [25] = test: Downregulation of Enolase expression in Candida albicans SC5314 at 40 uM after 24 hrs by MALDI-TOF MS; assay type: functional, organism-based; method in brief: as §1
Candida albicans [26] = test: Downregulation of Translational elongation factor 1 expression in Candida albicans SC5314 at 40 uM after 24 hrs by MALDI-TOF MS; assay type: functional, organism-based; method in brief: as §1
Candida albicans [27] = test: Increase in MCA1 expression in Candida albicans SC5314 at 100 uM after 4 hrs by quantitative PCR analysis; assay type: functional, organism-based
Method in brief: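 Log-phase SC5314 exposed 4 h to farnesol (methanol vehicle control). cDNA diluted 1:20 and run in SYBR green real-time PCR: 15 min 95°C, then 35 cycles of 95°C 1 min, 58°C 30 s, 72°C 30 s, with a melt curve check. MCA1 level was calculated by 2^−ΔΔCT against ACT1 and RPP2B reference genes.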

Candida albicans [28] = test: Downregulation of Phosphoglycerate mutase expression in Candida albicans SC5314 at 40 uM after 24 hrs by MALDI-TOF MS; assay type: functional, organism-based; method in brief: as §1
Candida albicans [29] = test: Downregulation of Riboflavin synthase expression in Candida albicans SC5314 at 40 uM after 24 hrs by MALDI-TOF MS; assay type: functional, organism-based; method in brief: as §1

CC(C)=CCC/C(C)=C/CC/C(C)=C/CO [FARNESOL]
Activity (Candida albicans [1]): Active
Activity (Candida albicans [2]): 90%
Activity (Candida albicans [3]): Active
Activity (Candida albicans [4]): Active
Activity (Candida albicans [5]): Active
Activity (Candida albicans [6]): Active
Activity (Candida albicans [7]): Active
Activity (Candida albicans [8]): 80%
fold change (FC) (Candida albicans [9]): 3
Activity (Candida albicans [10]): Active
Activity (Candida albicans [11]): Active
Activity (Candida albicans [12]): Active
Activity (Candida albicans [13]): Active
Activity (Candida albicans [14]): Active
Activity (Candida albicans [15]): Active
Activity (Candida albicans [16]): Active
Activity (Candida albicans [17]): Active
Activity (Candida albicans [18]): Active
Activity (Candida albicans [19]): Active
Activity (Candida albicans [20]): Active
Activity (Candida albicans [21]): Active
Activity (Candida albicans [22]): Active
Activity (Candida albicans [23]): 95%
Activity (Candida albicans [24]): Active
Activity (Candida albicans [25]): Active
Activity (Candida albicans [26]): Active
Activity (Candida albicans [27]): inactive
Activity (Candida albicans [28]): Active
Activity (Candida albicans [29]): Active
